ChEMBL document CHEMBL1152334, “Quassinoid inhibition of AP-1 function does not correlate with cytotoxicity or protein synthesis inhibition” (J Nat Prod, 2009)
Active and inactive are the calls of the source. The calls are words filed in the database; no cut-off is given here.

Columns and labels:
[1] = Growth inhibition of human NCI60 cells; format: functional
[2] = Growth inhibition of human AP-1 beta-lactamase reporter screening assay cells at 1 uM; conditions: AP-1 reporter cells
[3] = test system: HeLa; experiment: Inhibition of protein synthesis in human HeLa cells assessed as [35S]methionine incorporation into protein treated for 45 mins before [35S]methionine addition by Whatman paper analysis; format: functional, cell-based
[4] = Inhibition of protein synthesis in cell-free extract of mouse Krebs2 cells by SDS-PAGE; format: functional
[5] = test system: Nucleic Acid; experiment: Inhibition of TPA-induced SRE transfected in HEK293 cells at 0.1 to 10 uM treated 1 hr before TPA stimulation measured after 18 hrs by luciferase reporter gene assay; format: cell-based
Procedure, shortened: (§1)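 HEK293 cells were grown in DMEM with 10% FBS at 37 °C and 5% CO2. They were transiently transfected with a luciferase reporter (0.1 µg/well); reporters were AP-1 (four TRE consensus copies from GCN4), NF-κB (five responsive-element copies) or SRE. After 24 h, medium went to DMEM with 0.2% FBS. Cells were pretreated 1 h with compound or DMSO, then given TPA 10 ng/mL for 18 h. Firefly luciferase was read from passive-lysis lysates, TPA alone = 100%, in quadruplicate.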

[6] = biological target: Transcription factor Jun (Homo sapiens) (UniProt P05412); experiment: Inhibition of TPA-induced AP1 transfected in HEK293 cells assessed as inhibition of […] reporter activity at 0.1 to 10 uM treated 1 hr before TPA stimulation measured after 18 hrs by luciferase reporter gene assay; format: cell-based; procedure, shortened: as §1
Chain of Transcription factor Jun (Homo sapiens) (P05412 whole entry): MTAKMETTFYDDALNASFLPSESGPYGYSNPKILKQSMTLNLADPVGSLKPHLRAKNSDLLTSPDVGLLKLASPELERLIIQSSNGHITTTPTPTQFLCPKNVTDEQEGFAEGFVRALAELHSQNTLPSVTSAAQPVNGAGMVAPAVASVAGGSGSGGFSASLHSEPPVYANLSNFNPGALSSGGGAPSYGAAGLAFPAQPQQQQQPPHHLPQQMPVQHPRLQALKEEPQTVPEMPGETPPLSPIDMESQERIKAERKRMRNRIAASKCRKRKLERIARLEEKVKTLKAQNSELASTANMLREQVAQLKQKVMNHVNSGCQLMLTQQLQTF

[7] = test system: HEK293; experiment: Inhibition of TPA-induced NF-kappaB transfected in HEK293 cells at 0.1 to 10 uM treated 1 hr before TPA stimulation measured after 18 hrs by luciferase reporter gene assay; format: cell-based; procedure, shortened: as §1

| SMILES | GI50 ([1]; Homo sapiens, NCI60) [nM] | other results |
| --- | --- | --- |
| CC(=O)O[C@H]1C(=O)O[C@@H]2C[C@H]3C(C)=CC(=O)[C@@H](O)[C@]3(C)[C@H]3[C@]4(O)OC[C@]32[C@@H]1[C@@H](C)[C@H]4O [HOLACANTHONE] | 30 | – |
| CC[C@@](O)(CC(=O)O[C@@H]1C(=O)O[C@@H]2C[C@@H]3C(C)=CC(=O)[C@H](O)[C@]3(C)[C@H]3[C@]4(O)OC[C@]32[C@@H]1[C@@H](C)[C@H]4O)C(C)C [PENINSULARINONE] | 1 | – |
| COC(=O)[C@@]12OC[C@]34[C@H]([C@@H](O)C1O)[C@@]1(C)CC(=O)C(OC(=O)CC(C)C(F)(F)F)=C(C)[C@@H]1C[C@H]3OC(=O)[C@H](O)[C@H]42 (some centres undefined) | 2900 | – |
| COC(=O)[C@@]12OC[C@]34[C@H]([C@@H](O)C1O)[C@@]1(C)CC(=O)C(O)=C(C)[C@@H]1C[C@H]3OC(=O)[C@H](OC(=O)CC(C)C(F)(F)F)[C@H]42 (some centres undefined) | 28 | – |
| CC1=CC(=O)[C@H](O)[C@@]2(C)[C@@H]1C[C@H]1OC(=O)C(OC(=O)CC3=CCCC3)[C@H]3[C@@H](C)[C@@H](O)[C@]4(O)OC[C@]13[C@@H]42 (some centres undefined) | 40000 | – |
| COC(=O)[C@@]12OC[C@]34[C@H]([C@@H](O)C1O)[C@@]1(C)CC(=O)C(O)=C(C)[C@@H]1C[C@H]3OC(=O)[C@H](OC(=O)/C=C(/c1ccccc1)C(F)(F)F)[C@H]42 (some centres undefined) | 3600 | – |
| CC[C@](C)(O)C(=O)O[C@H]1C(=O)O[C@@H]2C[C@H]3C(C)=CC(=O)[C@@H](O)[C@]3(C)[C@H]3[C@@]4(O)OC[C@]32[C@@H]1[C@@H](C)[C@H]4O (stereo in doubt; 4) [GLAUCARUBINONE] | – | inhibition at 1 µM [2]: < 25%; GI50 [1]: 1800 nM; IC50 [3]: 270 nM; IC50 [4]: 290 nM |
| C=C1[C@@H](O)[C@@]2(O)OC[C@@]34[C@H]1[C@@H](OC(=O)C/C=C(\C)CCCCC)C(=O)O[C@@H]3C[C@H]1C(C)=CC(=O)[C@@H](O)[C@]1(C)[C@@H]24 | 1.5 | – |
| CC(=O)OC(C)(C)/C(C)=C/C(=O)O[C@H]1C(=O)O[C@@H]2C[C@H]3[C@H](C)C(=O)C(O[C@@H]4O[C@H](CO)[C@@H](O)[C@H](O)[C@H]4O)=C[C@]3(C)[C@H]3[C@@H](O)[C@H](O)[C@]4(C(=O)O)OC[C@]32[C@@H]14 [BRUCEOSIDE F] | 74000 | – |
| CC[C@@H](C)C(=O)O[C@H]1C(=O)O[C@@H]2C[C@H]3C(C)=CC(=O)[C@@H](O)[C@]3(C)[C@H]3[C@@H](O)[C@H](O)[C@]4(C)OC[C@]32[C@@H]14 [SIMALIKALACTONE D] | 39 | – |
| CC[C@](C)(O)C(=O)O[C@H]1C(=O)O[C@@H]2C[C@H]3C(C)=CC(=O)[C@@H](O)[C@]3(C)[C@H]3[C@@]4(O)OC[C@]32[C@@H]1[C@@H](C)[C@H]4O (stereo in doubt) [GLAUCARUBINONE] | – | GI50 [1]: 21000 nM |
| COC1=C[C@@H](C)[C@@H]2C[C@H]3OC(=O)C[C@H]4C(C)=C(OC)C(=O)[C@H]([C@@]2(C)C1=O)[C@@]34C [QUASSIN] | – | inhibition [5]: inactive; inhibition [6]: inactive; IC50 [3]: > 2000 nM; IC50 [4]: >30000 nM; inhibition [7]: inactive |
| CC1=C[C@H](O)[C@@H](O)[C@]2(C)[C@H]3[C@@]4(O)OC[C@]35[C@H]([C@@H](C)[C@H]4O)[C@@H](O)C(=O)O[C@@H]5C[C@@H]12 [GLAUCARUBOL] | 41000 | IC50 [3]: > 2000 nM; IC50 [4]: >30000 nM |
| C=C1[C@@H](O)[C@@]2(O)OC[C@@]34[C@H]1[C@@H](OC(=O)C/C=C/CCCCCCCC)C(=O)O[C@@H]3C[C@H]1C(C)=CC(=O)[C@@H](O)[C@]1(C)[C@@H]24 | 24 | IC50 [3]: > 2000 nM; IC50 [4]: <10000 nM |
| COC(=O)[C@]12OC[C@]34[C@H]([C@@H](O)[C@@H]1O)[C@@]1(C)[C@H](O)C(=O)C=C(C)[C@@H]1C[C@H]3OC(=O)[C@H](OC(=O)CC(C)C)[C@@H]24 [ISOBRUCEIN A] | 17 | – |
| CC1=CC(=O)[C@@H](O)[C@]2(C)[C@H]3[C@]4(O)OC[C@]35[C@H]([C@@H](C)[C@H]4O)[C@@H](O)C(=O)O[C@@H]5C[C@@H]12 [GLAUCARUBOLONE] | 290 | – |
| C=C1[C@@H](O)[C@]2(O)OC[C@@]34[C@H]1[C@@H](OC(=O)C/C=C/CCCCCCCC)C(=O)O[C@@H]3C[C@H]1C(C)=CC(=O)[C@@H](O)[C@]1(C)[C@@H]24 | 24 | – |
| COC(=O)[C@]12OC[C@]34[C@H]([C@@H](O)[C@@H]1O)[C@@]1(C)CC(=O)C(O)=C(C)[C@@H]1C[C@H]3OC(=O)[C@H](OC(=O)C=C(C)C)[C@@H]24 [BRUSATOL] | 260 | inhibition [5]: inactive; inhibition [6]: inactive; IC50 [3]: < 1000 nM; IC50 [4]: 230 nM; inhibition [7]: inactive |
| COC(=O)[C@@]12OC[C@]34[C@H]([C@@H](O)[C@@H]1O)[C@@]1(C)CC(=O)C(O)=C(C)[C@@H]1C[C@H]3OC(=O)[C@H](OC(=O)/C=C(\C)C(C)C)[C@@H]24 [BRUCEANTIN] | 5 | IC50 [3]: 51 nM; IC50 [4]: 410 nM |
| C/C=C(\C)C(=O)O[C@@H]1[C@H]2C(C)=CC(=O)[C@@H](O)[C@]2(C)[C@H]2[C@@]3(O)OC[C@]24[C@H]([C@@H](C)[C@H]3O)[C@@H](OC(C)=O)C(=O)O[C@H]14 [HANNOAENONE] | 40 | – |
| COC(=O)[C@]12OC[C@]34[C@H]([C@@H](O)[C@@H]1O)[C@@]1(C)C=C5OC(=O)C=C5[C@@H](C)[C@@H]1C[C@H]3OC(=O)[C@H](OC(C)=O)[C@@H]24 [SERGEOLIDE] | 3.8 | IC50 [3]: < 1000 nM; IC50 [4]: 70 nM |
| CC(C)CC(=O)O[C@H]1C(=O)O[C@@H]2C[C@H]3[C@H](C)C(=O)C(O[C@@H]4O[C@H](CO)[C@@H](O)[C@H](O)[C@H]4O)=C[C@]3(C)[C@H]3[C@@H](O)[C@H](O)[C@]4(C(=O)O)OC[C@]32[C@@H]14 [BRUCEOSIDE E] | 52000 | – |
| CC(C)=CC(=O)O[C@@H]1[C@H]2C(C)=CC(=O)[C@@H](O)[C@]2(C)[C@H]2[C@@]3(O)OC[C@@]24[C@@H]1OC(=O)C[C@H]4[C@@H](C)[C@H]3O | 19 | – |
| COC(=O)[C@@]12OC[C@]34[C@H]([C@H](O)[C@@H]1O)[C@@]1(C)CC(=O)C(OC(C)=O)=C(C)[C@H]1C[C@H]3OC(=O)[C@@H](OC(=O)C=C(C)C)[C@@H]24 | 790 | – |
| COC(=O)[C@@]12OC[C@]34[C@H]([C@@H](O)[C@@H]1O)[C@@]1(C)C=C5OC(=O)C=C5[C@@H](C)[C@@H]1C[C@H]3OC(=O)[C@H](O)[C@@H]24 | 160 | – |
| CC1=CC(=O)[C@H](O)[C@@]2(C)[C@@H]1C[C@H]1OC(=O)[C@@H](OC(=O)C(C)(C)CO)[C@@H]3[C@@H](C)[C@@H](O)[C@]4(O)OC[C@@]31[C@@H]42 | 95 | – |
| COC(=O)[C@@]12OC[C@]34[C@H]([C@@H](O)C1O)[C@@]1(C)CC(=O)C(OC(=O)/C=C(/c5ccccc5)C(F)(F)F)=C(C)[C@@H]1C[C@H]3OC(=O)[C@H](O)[C@H]42 (some centres undefined) | 7400 | – |
| COC(=O)[C@@]12OC[C@]34[C@H]([C@@H](O)[C@@H]1O)[C@@]1(C)[C@H](O)C(=O)C=C(C)[C@@H]1C[C@H]3OC(=O)[C@H](OC(C)=O)[C@@H]24 [ISOBRUCEIN B] | 100 | – |
| CC(C)=CC(=O)O[C@H]1C(=O)O[C@@H]2C[C@H]3C(C)=CC(=O)[C@@H](O)[C@]3(C)[C@H]3[C@@]4(O)OC[C@]32[C@@H]1[C@@H](C)[C@H]4O | 21 | – |
